# ChEMBL document CHEMBL3286371, “wALADin benzimidazoles differentially modulate the function of porphobilinogen synthase orthologs” (J Med Chem, 2014)
# The source made the active and inactive calls. No cut-off for these calls is given here.
# Experiments:
# [1] = target: Delta-aminolevulinic acid dehydratase (Yersinia enterocolitica W22703) (UniProt F4MUJ9); assay: Inhibition of Yersinia enterocolitica recombinant PBGS expressed in Escherichia coli using 5-ALA as substrate at 50 to 200 uM at pH 7 to 8.5 by buffer scan assay in presence of KCl
# [2] = target: Delta-aminolevulinic acid dehydratase (Pseudomonas aeruginosa (strain ATCC 15692 / PAO1 / 1C / PRS 101 / LMG12228)) (UniProt Q59643); assay: Inhibition of Pseudomonas aeruginosa PAO1 recombinant PBGS using 0.2 mM 5-ALA as substrate assessed as […] at 50 to 200 uM at pH 7.5 by buffer scan assay in presence of 1 mM MgCl2 and 1 to 1000 mM KCl
# [3] = target: Delta-aminolevulinic acid dehydratase (Pseudomonas aeruginosa (strain ATCC 15692 / PAO1 / 1C / PRS 101 / LMG12228)) (UniProt Q59643); assay: Stimulation of Pseudomonas aeruginosa PAO1 recombinant PBGS using 5-ALA as substrate at 10 to 1000 uM at pH 8 in presence of MgCl2 and KCl
# [4] = target: Delta-aminolevulinic acid dehydratase (Pseudomonas aeruginosa (strain ATCC 15692 / PAO1 / 1C / PRS 101 / LMG12228)) (UniProt Q59643); assay: Stimulation of Pseudomonas aeruginosa PAO1 recombinant PBGS using 5-ALA as substrate at 10 to 1000 uM at pH 8 in presence of 0.1 to 10000 uM MgCl2
# [5] = target: T1, Delta-aminolevulinic acid dehydratase (Escherichia coli (strain K12)) (UniProt P0ACB2); assay: Stimulation of Escherichia coli recombinant PBGS using 5-ALA as substrate at 10 to 1000 uM at pH 8 in presence of 0.1 to 10000 uM MgCl2
# T1 sequence (whole entry): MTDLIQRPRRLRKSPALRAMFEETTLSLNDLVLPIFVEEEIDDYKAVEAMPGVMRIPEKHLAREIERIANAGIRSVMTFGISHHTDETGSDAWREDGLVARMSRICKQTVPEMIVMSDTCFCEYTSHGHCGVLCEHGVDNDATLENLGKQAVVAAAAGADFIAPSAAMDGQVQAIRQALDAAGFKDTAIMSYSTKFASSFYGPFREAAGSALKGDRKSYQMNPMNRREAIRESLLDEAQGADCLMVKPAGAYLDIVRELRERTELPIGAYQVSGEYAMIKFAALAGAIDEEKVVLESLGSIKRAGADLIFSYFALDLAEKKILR
# [6] = target: Delta-aminolevulinic acid dehydratase (Pseudomonas aeruginosa (strain ATCC 15692 / PAO1 / 1C / PRS 101 / LMG12228)) (UniProt Q59643); assay: Inhibition of Pseudomonas aeruginosa PAO1 recombinant PBGS using low 5-ALA level as substrate at 50 to 200 uM by buffer scan assay
# [7] = target: T2, Delta-aminolevulinic acid dehydratase, chloroplastic (Pisum sativum) (UniProt P30124); assay: Competitive inhibition of Pisum sativum PBGS using 5-ALA as substrate at 6.25 to 100 uM; conditions: Lathyrus oleraceus
# T2 sequence (whole entry): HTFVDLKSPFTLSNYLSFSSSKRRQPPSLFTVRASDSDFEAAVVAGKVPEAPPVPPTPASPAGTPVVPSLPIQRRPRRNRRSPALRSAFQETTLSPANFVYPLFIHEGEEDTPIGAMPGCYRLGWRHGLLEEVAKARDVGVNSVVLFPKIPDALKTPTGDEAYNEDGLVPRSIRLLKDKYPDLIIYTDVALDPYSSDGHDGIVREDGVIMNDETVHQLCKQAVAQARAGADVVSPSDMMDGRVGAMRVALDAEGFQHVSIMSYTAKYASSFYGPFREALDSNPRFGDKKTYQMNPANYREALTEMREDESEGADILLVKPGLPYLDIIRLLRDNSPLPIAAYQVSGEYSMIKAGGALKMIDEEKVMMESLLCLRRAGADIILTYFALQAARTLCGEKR
# [8] = target: T2, Delta-aminolevulinic acid dehydratase, chloroplastic (Pisum sativum); assay: Non-competitive inhibition of Pisum sativum PBGS using 5-ALA as substrate at 6.25 to 100 uM; conditions: Lathyrus oleraceus
# [9] = target: T2, Delta-aminolevulinic acid dehydratase, chloroplastic (Pisum sativum); assay: Partial competitive inhibition of Pisum sativum PBGS using 5-ALA as substrate at 6.25 to 100 uM in presence of MgCl2; conditions: Lathyrus oleraceus
# [10] = target: Delta-aminolevulinic acid dehydratase (Yersinia enterocolitica W22703) (UniProt F4MUJ9); assay: Stimulation of Yersinia enterocolitica recombinant PBGS expressed in Escherichia coli using 5-ALA as substrate relative to control
# Method in brief: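 Y. enterocolitica PBGS, expressed in E. coli from pET3, at 150 nM subunit in 100 mM BTP-HCl pH 8.0 with 1 mM MgCl2, 5 mM DTT, 100 mM KCl and 0.2 mM 5-ALA, 10 min at 36 °C. Porphobilinogen read with Ehrlich's reagent. Activity normalized to 6.7% DMSO control as 100%. EC50 from variable-slope agonist fit.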
# [11] = Stimulation of Toxoplasma gondii recombinant PBGS using 5-ALA as substrate
# Method in brief: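 T. gondii PBGS, expressed from pET-21b in BL21 E. coli and purified, at 250 nM subunit in 100 mM Tris-HCl pH 8.0 with 1 mM MgCl2, 5 mM DTT and 0.2 mM 5-ALA, 20 min at 36 °C. Porphobilinogen detected with Ehrlich's reagent. Activity normalized to 6.7% DMSO control. EC50 by variable-slope agonist fit.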
# [12] = target: T3, Delta-aminolevulinic acid dehydratase (Drosophila melanogaster, UniProt Q9VTV9); assay: Inhibition of Drosophila melanogaster recombinant PBGS using 5-ALA as substrate
# T3 sequence (Q9VTV9 whole entry): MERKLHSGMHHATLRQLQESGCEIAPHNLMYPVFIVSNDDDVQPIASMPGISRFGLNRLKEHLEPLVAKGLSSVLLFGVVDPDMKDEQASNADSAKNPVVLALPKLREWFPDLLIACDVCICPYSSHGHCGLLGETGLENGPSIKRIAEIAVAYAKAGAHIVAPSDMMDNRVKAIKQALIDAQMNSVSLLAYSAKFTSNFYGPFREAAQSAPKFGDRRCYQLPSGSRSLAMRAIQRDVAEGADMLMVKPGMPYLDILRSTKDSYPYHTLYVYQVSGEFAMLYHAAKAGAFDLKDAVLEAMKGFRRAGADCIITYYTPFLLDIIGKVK
# [13] = target: T4, Delta-aminolevulinic acid dehydratase (Wolbachia sp. subsp. Brugia malayi (strain TRS)) (UniProt Q5GSR3); conditions: 25 to 2500 uM
# T4 sequence (whole entry): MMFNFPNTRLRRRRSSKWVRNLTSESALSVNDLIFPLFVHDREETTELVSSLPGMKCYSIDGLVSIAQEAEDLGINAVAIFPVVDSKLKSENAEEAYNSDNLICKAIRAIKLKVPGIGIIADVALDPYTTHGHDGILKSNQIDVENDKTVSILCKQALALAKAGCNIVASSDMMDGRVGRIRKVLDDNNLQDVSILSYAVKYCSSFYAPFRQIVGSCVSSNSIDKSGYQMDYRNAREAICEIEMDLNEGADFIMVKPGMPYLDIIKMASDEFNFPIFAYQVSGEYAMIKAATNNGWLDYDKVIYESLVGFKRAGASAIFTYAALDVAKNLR
# Delta-aminolevulinic acid dehydratase (Pseudomonas aeruginosa (strain ATCC 15692 / PAO1 / 1C / PRS 101 / LMG12228)), sequence (Q59643 whole entry): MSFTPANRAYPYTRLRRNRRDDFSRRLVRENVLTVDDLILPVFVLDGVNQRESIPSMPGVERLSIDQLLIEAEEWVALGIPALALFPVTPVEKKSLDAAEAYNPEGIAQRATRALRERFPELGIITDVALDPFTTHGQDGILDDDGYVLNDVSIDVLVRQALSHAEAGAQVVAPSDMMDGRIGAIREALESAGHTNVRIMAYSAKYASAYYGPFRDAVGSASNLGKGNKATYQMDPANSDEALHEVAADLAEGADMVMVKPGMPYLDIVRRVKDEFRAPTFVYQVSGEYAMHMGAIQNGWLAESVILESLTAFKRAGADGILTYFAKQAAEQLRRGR
# Delta-aminolevulinic acid dehydratase (Yersinia enterocolitica W22703), sequence (F4MUJ9 as listed by the source): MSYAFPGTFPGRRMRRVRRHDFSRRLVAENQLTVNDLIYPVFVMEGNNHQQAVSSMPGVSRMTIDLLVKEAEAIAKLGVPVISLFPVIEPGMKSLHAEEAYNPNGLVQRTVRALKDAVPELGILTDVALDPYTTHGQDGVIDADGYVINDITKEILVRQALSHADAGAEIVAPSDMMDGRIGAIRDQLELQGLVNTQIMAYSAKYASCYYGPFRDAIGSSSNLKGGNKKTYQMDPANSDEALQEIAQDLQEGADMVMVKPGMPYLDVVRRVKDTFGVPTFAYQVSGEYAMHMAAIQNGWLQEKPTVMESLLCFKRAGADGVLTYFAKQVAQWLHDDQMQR
smiles,measurement,setting,value
O=C(O)c1ccc2c(c1)nc(CCNC(=O)c1cccs1)n2Cc1cccc(C(F)(F)F)c1,inhibition,[1],Active
same,inhibition,[2],inactive
same,Activity,[3],Active
same,Activity,[4],Active
same,Activity,[5],Active
same,inhibition,[6],Active
same,inhibition,[7],Active
same,inhibition,[8],Active
same,inhibition,[9],Active
same,Smax,[10],152%
same,EC50,[11],95 µM
same,IC50,[12],1110 µM
same,inhibition,[13],Active
